{"source": "paper PMC8633684", "about": "(Translational Oncology, 2021)", "key": {"[1]": {"test": "Pharmacokinetic analysis, plasma and tissue concentration", "assay_type": "in vivo, CD1 mice", "conditions": "CD1, mouse, 1 mg/kg"}, "[2]": {"test_system": "KP-4 transplanted tumor", "test": "KP-4 xenograft, 6 days of treatment followed by 3 days off-drug", "assay_type": "in vivo, BALB/c Nude mice", "conditions": "compared with vehicle group"}, "[3]": {"test_system": "MCL-1", "test": "MCL-1 protein in KP-4 transplanted tumor homogenate", "assay_type": "in vivo, BALB/c Nude mice", "conditions": "KP-4 xenograft, BS-HH-002 5.4 mg/kg, versus vehicle group", "procedure,_shortened": "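The model was KP-4 subcutaneous xenografts in BALB/c Nude mice. Tumors from at least five mice in each of the vehicle, gemcitabine and test compound (5.4 mg/kg) groups were analysed. MCL-1 and BCL-XL protein levels were measured by Western blot with β-actin or β-Tubulin as internal reference.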"}, "[4]": {"test_system": "TIP30/CC3", "test": "Immunofluorescence of TIP30/CC3 in KP-4 tumor sections", "assay_type": "in vivo, BALB/c Nude mice", "conditions": "BS-HH-002 at 3.0 mg/kg, p = 0.004, p = 0.461"}}}
{"compound": "COC(=O)C[C@](O)(CCCC(C)(C)O)C(=O)O[C@@H]1C(OC)=C[C@]23CCCN2CCc2cc4c(cc2[C@H]13)OCO4", "note": "[HHT, homoharringtonine]", "values": [{"measurement": "concentration at 2 h", "setting": "[1]; bone marrow, po", "result": 669, "unit": "ng/mL"}, {"measurement": "concentration at 8 h", "setting": "[1]; bone marrow, po", "result": 48.6, "unit": "ng/mL"}, {"measurement": "concentration at 0.5 h", "setting": "[1]; bone marrow, sc", "result": 141, "unit": "ng/mL"}, {"measurement": "concentration at 2 h", "setting": "[1]; bone marrow, sc", "result": 412, "unit": "ng/mL"}, {"measurement": "concentration at 8 h", "setting": "[1]; bone marrow, sc", "result": 43.5, "unit": "ng/mL"}, {"measurement": "concentration at 0.5 h", "setting": "[1]; brain, sc", "result": 11, "unit": "ng/mL"}, {"measurement": "concentration at 2 h", "setting": "[1]; brain, sc", "result": 6.37, "unit": "ng/mL"}, {"measurement": "concentration at 8 h", "setting": "[1]; brain, sc", "result": 4.97, "unit": "ng/mL"}, {"measurement": "concentration at 0.5 h", "setting": "[1]; esophagus, po", "result": 607, "unit": "ng/mL"}, {"measurement": "concentration at 0.5 h", "setting": "[1]; esophagus, sc", "result": 138, "unit": "ng/mL"}, {"measurement": "concentration at 2 h", "setting": "[1]; esophagus, sc", "result": 185, "unit": "ng/mL"}, {"measurement": "concentration at 8 h", "setting": "[1]; esophagus, sc", "result": 52.6, "unit": "ng/mL"}, {"measurement": "concentration at 0.5 h", "setting": "[1]; heart, po", "result": 125, "unit": "ng/mL"}, {"measurement": "concentration at 2 h", "setting": "[1]; heart, po", "result": 321, "unit": "ng/mL"}, {"measurement": "concentration at 8 h", "setting": "[1]; heart, po", "result": 156, "unit": "ng/mL"}, {"measurement": "concentration at 0.5 h", "setting": "[1]; heart, sc", "result": 541, "unit": "ng/mL"}, {"measurement": "concentration at 2 h", "setting": "[1]; heart, sc", "result": 254, "unit": "ng/mL"}, {"measurement": "concentration at 8 h", "setting": "[1]; heart, sc", "result": 115, "unit": "ng/mL"}, {"measurement": "concentration at 0.5 h", "setting": "[1]; kidney, po", "result": 25.4, "unit": "ng/mL"}, {"measurement": "concentration at 2 h", "setting": "[1]; kidney, po", "result": 117, "unit": "ng/mL"}, {"measurement": "concentration at 8 h", "setting": "[1]; kidney, po", "result": 33.5, "unit": "ng/mL"}, {"measurement": "concentration at 0.5 h", "setting": "[1]; kidney, sc", "result": 2010, "unit": "ng/mL"}, {"measurement": "concentration at 2 h", "setting": "[1]; kidney, sc", "result": 796, "unit": "ng/mL"}, {"measurement": "concentration at 8 h", "setting": "[1]; kidney, sc", "result": 95.6, "unit": "ng/mL"}, {"measurement": "concentration at 24 h", "setting": "[1]; kidney, sc", "result": 5.04, "unit": "ng/mL"}, {"measurement": "concentration at 0.5 h", "setting": "[1]; large intestine, po", "result": 105, "unit": "ng/mL"}, {"measurement": "concentration at 2 h", "setting": "[1]; large intestine, po", "result": 528, "unit": "ng/mL"}, {"measurement": "concentration at 8 h", "setting": "[1]; large intestine, po", "result": 689, "unit": "ng/mL"}, {"measurement": "concentration at 0.5 h", "setting": "[1]; large intestine, sc", "result": 1030, "unit": "ng/mL"}, {"measurement": "concentration at 2 h", "setting": "[1]; large intestine, sc", "result": 807, "unit": "ng/mL"}, {"measurement": "concentration at 8 h", "setting": "[1]; large intestine, sc", "result": 502, "unit": "ng/mL"}, {"measurement": "concentration at 24 h", "setting": "[1]; large intestine, sc", "result": 35.4, "unit": "ng/mL"}, {"measurement": "concentration at 0.5 h", "setting": "[1]; liver, po", "result": 184, "unit": "ng/mL"}, {"measurement": "concentration at 2 h", "setting": "[1]; liver, po", "result": 296, "unit": "ng/mL"}, {"measurement": "concentration at 8 h", "setting": "[1]; liver, po", "result": 173, "unit": "ng/mL"}, {"measurement": "concentration at 0.5 h", "setting": "[1]; liver, sc", "result": 983, "unit": "ng/mL"}, {"measurement": "concentration at 2 h", "setting": "[1]; liver, sc", "result": 615, "unit": "ng/mL"}, {"measurement": "concentration at 8 h", "setting": "[1]; liver, sc", "result": 80.2, "unit": "ng/mL"}, {"measurement": "concentration at 24 h", "setting": "[1]; liver, sc", "result": 4.53, "unit": "ng/mL"}, {"measurement": "concentration at 0.5 h", "setting": "[1]; lung, po", "result": 135, "unit": "ng/mL"}, {"measurement": "concentration at 2 h", "setting": "[1]; lung, po", "result": 807, "unit": "ng/mL"}, {"measurement": "concentration at 8 h", "setting": "[1]; lung, po", "result": 73.6, "unit": "ng/mL"}, {"measurement": "concentration at 0.5 h", "setting": "[1]; lung, sc", "result": 693, "unit": "ng/mL"}, {"measurement": "concentration at 2 h", "setting": "[1]; lung, sc", "result": 287, "unit": "ng/mL"}, {"measurement": "concentration at 8 h", "setting": "[1]; lung, sc", "result": 62.5, "unit": "ng/mL"}, {"measurement": "concentration at 24 h", "setting": "[1]; lung, sc", "result": 5.8, "unit": "ng/mL"}, {"measurement": "concentration at 0.5 h", "setting": "[1]; pancreas, po", "result": 85.8, "unit": "ng/mL"}, {"measurement": "concentration at 2 h", "setting": "[1]; pancreas, po", "result": 228, "unit": "ng/mL"}, {"measurement": "concentration at 8 h", "setting": "[1]; pancreas, po", "result": 211, "unit": "ng/mL"}, {"measurement": "concentration at 24 h", "setting": "[1]; pancreas, po", "result": 4.86, "unit": "ng/mL"}, {"measurement": "concentration at 0.5 h", "setting": "[1]; pancreas, sc", "result": 753, "unit": "ng/mL"}, {"measurement": "concentration at 2 h", "setting": "[1]; pancreas, sc", "result": 512, "unit": "ng/mL"}, {"measurement": "concentration at 8 h", "setting": "[1]; pancreas, sc", "result": 215, "unit": "ng/mL"}, {"measurement": "concentration at 24 h", "setting": "[1]; pancreas, sc", "result": 5.62, "unit": "ng/mL"}, {"measurement": "concentration at 0.5 h", "setting": "[1]; plasma, po", "result": 14.8, "unit": "ng/mL"}, {"measurement": "concentration at 2 h", "setting": "[1]; plasma, po", "result": 47.7, "unit": "ng/mL"}, {"measurement": "concentration at 8 h", "setting": "[1]; plasma, po", "result": 13.7, "unit": "ng/mL"}, {"measurement": "concentration at 0.5 h", "setting": "[1]; plasma, sc", "result": 166, "unit": "ng/mL"}, {"measurement": "concentration at 2 h", "setting": "[1]; plasma, sc", "result": 48.9, "unit": "ng/mL"}, {"measurement": "concentration at 8 h", "setting": "[1]; plasma, sc", "result": 11.1, "unit": "ng/mL"}, {"measurement": "concentration at 24 h", "setting": "[1]; plasma, sc", "result": 0.929, "unit": "ng/mL"}, {"measurement": "concentration at 0.5 h", "setting": "[1]; spleen, po", "result": 184, "unit": "ng/mL"}, {"measurement": "concentration at 2 h", "setting": "[1]; spleen, po", "result": 742, "unit": "ng/mL"}, {"measurement": "concentration at 8 h", "setting": "[1]; spleen, po", "result": 225, "unit": "ng/mL"}, {"measurement": "concentration at 0.5 h", "setting": "[1]; spleen, sc", "result": 1990, "unit": "ng/mL"}, {"measurement": "concentration at 2 h", "setting": "[1]; spleen, sc", "result": 1290, "unit": "ng/mL"}, {"measurement": "concentration at 8 h", "setting": "[1]; spleen, sc", "result": 282, "unit": "ng/mL"}, {"measurement": "concentration at 24 h", "setting": "[1]; spleen, sc", "result": 16.5, "unit": "ng/mL"}, {"measurement": "concentration at 0.5 h", "setting": "[1]; stomach, po", "result": 1360, "unit": "ng/mL"}, {"measurement": "concentration at 2 h", "setting": "[1]; stomach, po", "result": 806, "unit": "ng/mL"}, {"measurement": "concentration at 8 h", "setting": "[1]; stomach, po", "result": 870, "unit": "ng/mL"}, {"measurement": "concentration at 0.5 h", "setting": "[1]; stomach, sc", "result": 999, "unit": "ng/mL"}, {"measurement": "concentration at 2 h", "setting": "[1]; stomach, sc", "result": 587, "unit": "ng/mL"}, {"measurement": "concentration at 8 h", "setting": "[1]; stomach, sc", "result": 128, "unit": "ng/mL"}, {"measurement": "concentration at 24 h", "setting": "[1]; stomach, sc", "result": 9.84, "unit": "ng/mL"}]}
{"compound": "Nc1ccn([C@@H]2O[C@H](CO)[C@@H](O)C2(F)F)c(=O)n1", "note": "[gemcitabine, Gemcitabine]", "values": [{"measurement": "tumor volume", "setting": "[2]", "result": "decreased significantly"}, {"measurement": "MCL-1 protein level in tumor cells", "setting": "[3]", "result": "no significant difference"}, {"measurement": "CC3 protein expression", "setting": "[4]", "result": "significantly increased"}]}
